Laboratory results published in ChEMBL document CHEMBL3244000, “Aromatic hydroxylation of beta-adrenergic antagonists. Formation of 4'- and 5'-hydroxy-1-(isopropylamino)-3-[2'-allyloxy)phenoxy]-2-propanol from oxprenolol” (J Med Chem, 1979).

Experiments:
[1] = Drug level in Sprague-Dawley rat urine treated with oxprenolol hydrochloride at 20 mg/kg, ip measured after 24 hrs by GC-CIMS analysis in presence of beta-glucuronidase and CH2N2; format: ADME, organism-based; design: dose 20 mg/kg, route intraperitoneal; details: in vivo
Procedure, shortened: (§1)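 Six male Sprague-Dawley rats (120 g) were given oxprenolol hydrochloride ip at 20 mg/kg (4 mg/mL in sterile isotonic water). Urine was collected over 24 h in metabolic cages and pooled, then incubated overnight at 37 °C with 9200 units β-glucuronidase in pH 5.0 acetate buffer. Extract was methylated with diazomethane and TFA-derivatized. GC-CIMS monitored QM ions; isomer ratio was taken from the total ion current tracings.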

[2] = Drug level in Sprague-Dawley rat urine treated with oxprenolol hydrochloride at 20 mg/kg, ip measured after 24 hrs by GC-CIMS analysis; format: ADME, organism-based; design: dose 20 mg/kg, route intraperitoneal; details: in vivo; procedure, shortened: as §1

| Drug excretion [1] | Drug excretion [2] | Structure (SMILES) |
| --- | --- | --- |
| metabolite_detected |  | C=CCOc1ccc(OC)cc1OCC(O)CNC(C)C (centres undefined) |
| metabolite_detected |  | C=CCOc1cc(OC)ccc1OCC(O)CNC(C)C (centres undefined) |
|  | metabolite_detected | C=CCOc1ccc(O)cc1OCC(O)CNC(C)C (centres undefined) |
|  | metabolite_detected | C=CCOc1cc(O)ccc1OCC(O)CNC(C)C (centres undefined) |
